Experimental data of several laboratories.
Each line is one published result; the experiments were not run side by side.
Target: Interleukin-1 receptor-associated kinase 1 (IRAK1, Homo sapiens, UniProt P51617)

For `C=CC(=O)N1CCC([C@@H]2CCNc3c(C(N)=O)c(-c4ccc(Oc5ccccc5)cc4)nn32)CC1`, the inhibition was 0% (enzyme activity, inhibitor; 1 µM).
`C[C@H]1CC[C@H](n2c3cnccc3c3cnc(Nc4ccc5c(n4)CCN(C(=O)CO)C5)nc32)CC1` has a remaining signal of 23% (cell-free assay; 1 µM).
The inhibition of `C#Cc1cc(-c2cc(Nc3nc(N[C@@H](C)c4ccc(F)cn4)ncc3Cl)n[nH]2)ccc1C=O` is reported as 10.8% (enzyme activity, inhibitor; 0.2 µM).
`CCCCC(=O)Nc1ccc(-c2ccc3ncn(CCC)c(=O)c3c2)cn1` gave a remaining binding of 75% (binding, competition with immobilised ligand; 0.5 µM).
For `Cc1cc(O)c(-c2ccc([C@@H](C)CN(C)C)cc2)c2c1[nH]c(=O)c1sccc12`, the inhibition was -2.56% (enzyme activity, inhibitor; 0.1 µM).
With `C1=C/COCc2cc(ccc2OCCN2CCCC2)Nc2nccc(n2)-c2cccc(c2)COC/1` the remaining binding was 0% (binding; 0.1 µM).
The remaining binding of `Cc1ccc(NC(=O)c2ccnc(C(F)(F)F)c2)cc1-c1cc(OCCO)nc(N2CCOCC2)c1` is reported as 100% (binding; 1 µM).
The remaining binding of `COc1ccc2oc(-c3ccc4nc(N)oc4c3)c/c(=N\c3ccccc3NC(=O)CCN)c2c1` is reported as 102% (binding; 1 µM).
`CO[C@@H]1[C@H](N(C)C(=O)c2ccccc2)C[C@H]2O[C@]1(C)n1c3ccccc3c3c4c(c5c6ccccc6n2c5c31)C(=O)NC4` gave an inhibition of 19% (enzyme activity, inhibitor; 1 µM).
